The text below walks through data of ChEMBL document CHEMBL3286150, “Discovery of PF-5190457, a Potent, Selective, and Orally Bioavailable Ghrelin Receptor Inverse Agonist Clinical Candidate” (ACS Med Chem Lett, 2014).

Activity calls are given as the source filed them. The rule behind the calls is not given here.

Data set [1] can be described thus: Apparent intrinsic clearance in human liver microsomes. The format is ADME. To be noted: read-out: CLH. In outline: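 Apparent intrinsic clearance in human liver microsomes, expressed as mL/min/kg. Values are uncorrected for fraction unbound.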
Data set [2] concerns the target T1, Growth hormone secretagogue receptor type 1 (Homo sapiens, UniProt Q92847). Description: Displacement of [125I]ghrelin from human ghrelin receptor expressed in HEK293 cells after 8 hrs by scintillation proximity assay. The format is cell-based. The essentials:
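Human ghrelin receptor binding measured by scintillation proximity assay. Values are geometric means of at least 3 measurements, unless noted otherwise.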

The subject of another data set is MDCK. Kind of data set: Efflux ratio of permeability from basolateral to apical over apical to basolateral side in MDCK cells expressing human MDR1. The note with it: dog.
Data set [3] concerns the target T2, Muscarinic acetylcholine receptor M2 (Homo sapiens) (UniProt P08172).
T2 sequence (whole entry): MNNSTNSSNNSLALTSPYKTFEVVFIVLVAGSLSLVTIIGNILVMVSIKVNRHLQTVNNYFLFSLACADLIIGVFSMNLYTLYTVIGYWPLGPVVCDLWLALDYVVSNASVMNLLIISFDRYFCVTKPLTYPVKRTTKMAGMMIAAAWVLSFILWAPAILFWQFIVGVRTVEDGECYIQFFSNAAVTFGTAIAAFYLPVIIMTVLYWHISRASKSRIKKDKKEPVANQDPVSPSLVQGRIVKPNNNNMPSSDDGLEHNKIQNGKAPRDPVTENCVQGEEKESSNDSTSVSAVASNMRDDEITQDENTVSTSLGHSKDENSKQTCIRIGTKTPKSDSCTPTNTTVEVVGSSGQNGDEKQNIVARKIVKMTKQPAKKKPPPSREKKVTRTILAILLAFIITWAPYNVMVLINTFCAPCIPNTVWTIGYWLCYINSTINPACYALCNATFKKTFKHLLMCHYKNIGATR
Description: Antagonist activity at muscarinic M2 receptor (unknown origin) expressed in CHO-K1 CHRM2 beta-arrestin cells assessed as inhibition of oxotremorine S-induced effect after 90 mins. The format is cell-based. The essentials: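 Antagonist mode in a β-arrestin PathHunter format. Kb was determined in the presence of an EC80 concentration of the agonist oxotremorine.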

The species named for the next data set is Homo sapiens. Kind of data set: Selectivity ratio of pKb for muscarinic M2 receptor (unknown origin) expressed in CHO-K1 CHRM2 beta-arrestin cells to Ki for human ghrelin receptor expressed. The format is cell-based. In outline: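 Ratio of the M2 Kb (β-arrestin PathHunter antagonist format, EC80 oxotremorine) over the human ghrelin receptor functional Ki (GTP-γ-S assay).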

The nature of data set [4]: Apparent permeability of the compound in MDCK2 cells. The format is ADME, cell-based, Canis lupus familiaris, MDCK-II. To be noted: dog, mdck. The essentials:
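Passive permeability (Papp, 10–6 cm/s) measured in low-efflux MDCKII cells.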

For data set [5], the target named is T1, Growth hormone secretagogue receptor type 1. Kind of data set: Inverse agonist activity at human ghrelin receptor expressed in HEK293 cells assessed as inhibition of ghrelin-induced europium-labeled GTP-gamma-S binding by DELFIA. The format is cell-based. In outline: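 GTP-γ-S functional assay run in agonist/antagonist/inverse-agonist mode. Minimum percent effect is reported, with negative values denoting inverse agonism. Values are geometric means ± standard error of ≥3 measurements unless noted.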
On the technique in general: Binding of GTPγS marks nucleotide exchange on a G protein.

For data set [6], the target named is Histamine H1 receptor (Homo sapiens) (UniProt P35367). Description: Activity at histamine H1 receptor (unknown origin) at 10 uM.
Data set [7] deals with T3, Alpha-2A adrenergic receptor (Homo sapiens) (UniProt P08913).
T3 sequence (whole entry): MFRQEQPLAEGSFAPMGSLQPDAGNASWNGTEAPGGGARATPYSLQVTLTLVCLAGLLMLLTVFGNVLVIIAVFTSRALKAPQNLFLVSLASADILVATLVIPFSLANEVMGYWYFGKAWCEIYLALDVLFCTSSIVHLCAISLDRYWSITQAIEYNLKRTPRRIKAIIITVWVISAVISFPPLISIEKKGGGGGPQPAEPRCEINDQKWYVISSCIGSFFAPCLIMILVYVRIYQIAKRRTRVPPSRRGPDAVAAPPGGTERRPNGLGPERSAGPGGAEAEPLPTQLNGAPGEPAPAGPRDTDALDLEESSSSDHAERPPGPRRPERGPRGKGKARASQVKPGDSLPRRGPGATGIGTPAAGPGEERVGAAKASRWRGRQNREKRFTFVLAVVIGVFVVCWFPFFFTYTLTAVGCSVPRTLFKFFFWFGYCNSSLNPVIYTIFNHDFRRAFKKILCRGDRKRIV
Description: Activity at adrenergic alpha2A receptor (unknown origin) at 10 uM.

Data set [8] has as its target T4, D(4) dopamine receptor (Homo sapiens) (UniProt P21917).
T4 sequence (whole entry): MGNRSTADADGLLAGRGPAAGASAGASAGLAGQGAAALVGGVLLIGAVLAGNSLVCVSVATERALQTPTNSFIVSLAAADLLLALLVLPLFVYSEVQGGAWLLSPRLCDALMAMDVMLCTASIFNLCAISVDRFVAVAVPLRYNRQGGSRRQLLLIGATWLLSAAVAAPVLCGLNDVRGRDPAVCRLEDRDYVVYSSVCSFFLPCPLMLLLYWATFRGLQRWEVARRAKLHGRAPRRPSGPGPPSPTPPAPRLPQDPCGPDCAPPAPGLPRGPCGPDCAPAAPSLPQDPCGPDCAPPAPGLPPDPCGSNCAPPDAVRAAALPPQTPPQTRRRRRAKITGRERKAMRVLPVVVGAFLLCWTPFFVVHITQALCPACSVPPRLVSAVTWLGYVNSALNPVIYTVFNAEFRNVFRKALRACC
Description: Activity at dopamine D4 receptor (unknown origin) at 10 uM.

Data set [9] addresses T5, Alpha-2C adrenergic receptor (Homo sapiens) (UniProt P18825).
T5 sequence (whole entry): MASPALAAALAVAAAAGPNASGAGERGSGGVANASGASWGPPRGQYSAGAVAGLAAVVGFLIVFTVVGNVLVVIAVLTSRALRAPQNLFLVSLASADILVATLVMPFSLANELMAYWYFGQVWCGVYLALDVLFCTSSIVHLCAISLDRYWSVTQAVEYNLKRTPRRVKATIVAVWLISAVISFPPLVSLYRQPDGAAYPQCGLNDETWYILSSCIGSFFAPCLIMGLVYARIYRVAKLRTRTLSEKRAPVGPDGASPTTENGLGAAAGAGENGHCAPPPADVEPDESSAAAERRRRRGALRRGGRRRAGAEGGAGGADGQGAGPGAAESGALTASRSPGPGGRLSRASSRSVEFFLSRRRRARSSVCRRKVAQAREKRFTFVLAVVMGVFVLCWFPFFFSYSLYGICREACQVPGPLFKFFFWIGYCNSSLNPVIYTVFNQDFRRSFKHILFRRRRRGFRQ
Kind of data set: Activity at adrenergic alpha2C receptor (unknown origin) at 10 uM.

The target in data set [10] is D(3) dopamine receptor (Homo sapiens) (UniProt P35462). Description: Activity at dopamine D3 receptor (unknown origin) at 10 uM.
For data set [11], the target named is D(2) dopamine receptor (Homo sapiens) (UniProt P14416). Description: Activity at dopamine D2S receptor (unknown origin) at 10 uM.
Data set [12] concerns the target T6, 5-hydroxytryptamine receptor 2B (Homo sapiens, UniProt P41595). Description: Inhibition of 5HT2B receptor (unknown origin).
Data set [13] deals with T6, 5-hydroxytryptamine receptor 2B. Kind of data set: Antagonist activity at 5HT2B receptor (unknown origin).
A short description of data set [14]: Oral absorption in portal vein cannulated rat at 10 mg/kg, po. The class given is ADME, organism-based. To be noted: in vivo. The arrangement: dose 10 mg/kg, route oral.
The target in data set [15] is T6, 5-hydroxytryptamine receptor 2B. Description: Agonist activity at 5HT2B receptor (unknown origin).
Data set [16] concerns the target Voltage-gated inwardly rectifying potassium channel KCNH2 (Homo sapiens, UniProt Q12809). Description: Inhibition of human ERG.

T1 sequence (Q92847 whole entry): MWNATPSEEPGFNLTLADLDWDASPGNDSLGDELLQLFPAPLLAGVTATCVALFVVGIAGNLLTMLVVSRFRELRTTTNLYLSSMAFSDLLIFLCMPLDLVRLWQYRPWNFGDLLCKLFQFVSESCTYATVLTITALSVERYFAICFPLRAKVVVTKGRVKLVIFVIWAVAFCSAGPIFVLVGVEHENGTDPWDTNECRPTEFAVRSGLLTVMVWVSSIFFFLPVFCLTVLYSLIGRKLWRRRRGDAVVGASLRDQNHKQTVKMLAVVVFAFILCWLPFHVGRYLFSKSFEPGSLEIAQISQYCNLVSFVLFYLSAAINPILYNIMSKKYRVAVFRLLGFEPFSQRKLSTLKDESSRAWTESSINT
T6 sequence (P41595 whole entry): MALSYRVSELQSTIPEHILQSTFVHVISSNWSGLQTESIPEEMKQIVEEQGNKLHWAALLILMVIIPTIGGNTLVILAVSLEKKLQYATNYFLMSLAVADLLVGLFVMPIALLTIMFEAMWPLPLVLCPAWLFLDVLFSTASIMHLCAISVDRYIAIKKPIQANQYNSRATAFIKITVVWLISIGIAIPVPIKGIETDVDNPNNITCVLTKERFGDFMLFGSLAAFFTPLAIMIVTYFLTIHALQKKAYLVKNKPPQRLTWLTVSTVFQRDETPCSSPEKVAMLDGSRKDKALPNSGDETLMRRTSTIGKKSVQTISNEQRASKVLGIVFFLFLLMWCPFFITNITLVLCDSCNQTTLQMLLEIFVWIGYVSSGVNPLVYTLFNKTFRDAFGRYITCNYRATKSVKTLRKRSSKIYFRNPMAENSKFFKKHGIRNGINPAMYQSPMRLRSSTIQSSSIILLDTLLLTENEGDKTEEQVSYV
Voltage-gated inwardly rectifying potassium channel KCNH2, sequence (Q12809 whole entry): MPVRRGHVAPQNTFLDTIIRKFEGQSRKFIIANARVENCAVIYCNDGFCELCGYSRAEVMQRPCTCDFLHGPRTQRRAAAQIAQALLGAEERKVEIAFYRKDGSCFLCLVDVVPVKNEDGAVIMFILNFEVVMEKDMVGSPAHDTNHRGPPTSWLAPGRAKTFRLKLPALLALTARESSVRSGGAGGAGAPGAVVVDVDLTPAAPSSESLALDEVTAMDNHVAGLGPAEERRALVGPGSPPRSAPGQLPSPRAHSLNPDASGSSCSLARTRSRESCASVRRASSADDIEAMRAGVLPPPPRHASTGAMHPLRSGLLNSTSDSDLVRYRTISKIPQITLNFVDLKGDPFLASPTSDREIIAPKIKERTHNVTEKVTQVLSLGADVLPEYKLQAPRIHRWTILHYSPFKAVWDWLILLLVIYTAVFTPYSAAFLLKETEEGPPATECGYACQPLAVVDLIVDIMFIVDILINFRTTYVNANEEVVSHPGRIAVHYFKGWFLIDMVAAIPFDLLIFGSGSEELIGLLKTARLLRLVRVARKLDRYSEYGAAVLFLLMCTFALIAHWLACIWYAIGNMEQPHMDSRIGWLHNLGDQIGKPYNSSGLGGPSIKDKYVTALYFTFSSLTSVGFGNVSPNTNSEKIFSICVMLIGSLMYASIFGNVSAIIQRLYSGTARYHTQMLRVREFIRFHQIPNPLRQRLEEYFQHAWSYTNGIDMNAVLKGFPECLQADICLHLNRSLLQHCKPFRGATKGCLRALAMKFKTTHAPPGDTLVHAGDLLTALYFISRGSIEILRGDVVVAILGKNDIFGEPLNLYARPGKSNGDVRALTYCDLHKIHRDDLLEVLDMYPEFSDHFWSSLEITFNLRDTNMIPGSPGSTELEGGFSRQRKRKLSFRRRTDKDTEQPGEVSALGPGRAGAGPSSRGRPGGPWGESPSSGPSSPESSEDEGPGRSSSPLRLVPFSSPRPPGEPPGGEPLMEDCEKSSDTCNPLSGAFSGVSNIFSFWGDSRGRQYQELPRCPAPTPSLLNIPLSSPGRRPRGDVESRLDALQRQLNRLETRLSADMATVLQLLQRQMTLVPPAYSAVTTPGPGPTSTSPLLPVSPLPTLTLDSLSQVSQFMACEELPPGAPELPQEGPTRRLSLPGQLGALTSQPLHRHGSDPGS
D(3) dopamine receptor (Homo sapiens), sequence (P35462 whole entry): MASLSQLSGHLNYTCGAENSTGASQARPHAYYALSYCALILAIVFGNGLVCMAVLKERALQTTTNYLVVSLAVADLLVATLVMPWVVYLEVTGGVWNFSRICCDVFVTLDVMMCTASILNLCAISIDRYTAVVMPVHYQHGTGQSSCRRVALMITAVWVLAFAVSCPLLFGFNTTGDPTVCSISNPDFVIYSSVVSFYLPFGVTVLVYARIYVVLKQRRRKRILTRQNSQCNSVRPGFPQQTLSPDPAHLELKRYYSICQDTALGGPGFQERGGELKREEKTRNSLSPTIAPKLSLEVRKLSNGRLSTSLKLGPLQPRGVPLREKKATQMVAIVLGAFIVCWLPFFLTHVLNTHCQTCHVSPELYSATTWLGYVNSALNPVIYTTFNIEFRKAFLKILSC
D(2) dopamine receptor (Homo sapiens), sequence (P14416 whole entry): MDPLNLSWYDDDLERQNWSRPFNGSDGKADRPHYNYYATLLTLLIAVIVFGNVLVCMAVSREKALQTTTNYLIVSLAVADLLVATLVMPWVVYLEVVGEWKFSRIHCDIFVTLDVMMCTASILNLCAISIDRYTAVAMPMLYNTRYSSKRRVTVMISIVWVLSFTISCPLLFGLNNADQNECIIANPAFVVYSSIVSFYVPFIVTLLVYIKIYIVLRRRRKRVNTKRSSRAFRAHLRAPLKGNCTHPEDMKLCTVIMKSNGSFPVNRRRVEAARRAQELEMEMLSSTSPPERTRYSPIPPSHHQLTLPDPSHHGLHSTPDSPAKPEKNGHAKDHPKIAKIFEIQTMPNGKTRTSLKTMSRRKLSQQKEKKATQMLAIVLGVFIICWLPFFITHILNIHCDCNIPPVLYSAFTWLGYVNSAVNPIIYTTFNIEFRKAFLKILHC
Histamine H1 receptor (Homo sapiens), sequence (P35367 whole entry): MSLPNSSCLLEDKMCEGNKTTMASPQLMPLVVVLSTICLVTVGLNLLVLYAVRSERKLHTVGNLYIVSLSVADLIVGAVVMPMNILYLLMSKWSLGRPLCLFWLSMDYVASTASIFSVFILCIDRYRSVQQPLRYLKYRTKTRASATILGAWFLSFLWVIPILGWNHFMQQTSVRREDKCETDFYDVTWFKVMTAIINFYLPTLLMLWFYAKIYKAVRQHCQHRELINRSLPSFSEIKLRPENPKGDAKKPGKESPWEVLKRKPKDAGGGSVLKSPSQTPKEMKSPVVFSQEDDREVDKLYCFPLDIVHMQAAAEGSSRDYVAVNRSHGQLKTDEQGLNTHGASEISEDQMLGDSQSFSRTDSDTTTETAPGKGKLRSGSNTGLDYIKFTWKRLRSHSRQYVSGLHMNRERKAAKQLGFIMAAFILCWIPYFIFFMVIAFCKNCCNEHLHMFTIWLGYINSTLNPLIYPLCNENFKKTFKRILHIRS

For the compound `Cc1cn2cc(CC(=O)N3CCC4(CC3)CN([C@@H]3CCc5cc(-c6ncccn6)ccc53)C4)nc2s1`, the CLint scaled in data set [1] was 18 mL/min/kg. Besides, the Ki (usually the dissociation constant of the complex between target and ligand, obtained from inhibition or displacement) is 4.57 nM in data set [2] and 6.61 nM in data set [5]. Moreover, the Ratio in the data set on MDCK was found to be 5.4; in the data set filed under Homo sapiens it was 47. In addition, the pKb (as a rule, the Kb on a negative log10 scale, so that one unit is a factor of ten) in [3] was found to be 6.41. For the same compound, in [4], the Papp (commonly a coefficient for how fast a substance crosses the barrier) came out at 11 ×10⁻⁶ cm/s.

For `COc1ccc(CC(=O)N2CCC3(CC2)CN([C@@H]2CCc4cc(-c5ncccn5)ccc42)C3)cc1`, the outcome in data set [6], in [7], in [8], in data set [9], in [10] and in [11] was Active. Moreover, the pKb in data set [3] stood at 5.94.

Turning to `Cc1cn2cc(CC(=O)N3CCC4(CC3)CN([C@@H]3CCc5cc(-c6ccc(C(N)=O)nc6)ccc53)C4)nc2s1`, in the data set with MDCK, the Ratio is above 18.2. Moreover, the pKb in [3] is 6.48.

Consider `COc1ccc(CC(=O)N2CCC3(CC2)CN([C@@H]2CCc4cc(-c5cc(C)ncn5)ccc42)C3)nc1`, for which the pKb in data set [3] turned out to be 5.66.

`COc1ccc(CC(=O)N2CCC3(CC2)CN([C@@H]2CCc4cc(-c5nccc(C)n5)ccc42)C3)nc1`: in [1], the CLint scaled worked out at 17 mL/min/kg. The Ratio is 3.7 in the data set on MDCK and 20 in the data set listed under Homo sapiens. The pKb in data set [3] is 6.09. For the same compound, in data set [4], the Papp was 10 ×10⁻⁶ cm/s. In addition, in [5], the inhibition constant Ki was 50.1 nM.

As to `Cc1cc(-c2ccc3c(c2)CC[C@H]3N2CC3(CCN(C(=O)Cc4cn5cc(C)sc5n4)CC3)C2)ncn1` [PF-5190457], the CLint scaled in data set [1] was 21 mL/min/kg. For the same compound, the Ki in [2] and in [5] was 6.61 nM throughout. Besides, the IC50 (commonly the concentration that gives 50% inhibition) in data set [12] amounted to 3700 nM; in [16] it was 6900 nM. In data set [13], the inhibition entry was “inactive”. For the same compound, the Ratio with MDCK was determined as 7.2; in the data set listed under Homo sapiens it was 266. This compound showed a Fa in [14] of 100%. The pKb in [3] came out at 5.71. Also, the outcome in data set [15] was inactive. Also, the Papp in data set [4] was 5 ×10⁻⁶ cm/s.

`COc1ccc(CC(=O)N2CCC3(CC2)CN([C@@H]2CCc4cc(-c5ccncn5)ccc42)C3)nc1`: the CLint scaled in data set [1] is 82 mL/min/kg. The Ratio in the data set on MDCK turned out to be 5.4. Moreover, the pKb in data set [3] came to 6.08. Besides, the Papp in [4] turned out to be 15 ×10⁻⁶ cm/s.

Consider `COc1ccc(CC(=O)N2CCC3(CC2)CN([C@@H]2CCc4cc(-c5ncccn5)ccc42)C3)nc1`, for which, in data set [3], the pKb stood at 6.18. Moreover, the Ki in [5] is 25.1 nM.

With `COc1ccc(CC(=O)N2CCC3(CC2)CN([C@@H]2CCc4cc(-c5ncc(C)cn5)ccc42)C3)nc1`, the pKb in data set [3] is 5.86. Besides, in [5], the Ki is 85.1 nM.
